Assay [1] is described as follows: Cytotoxicity against human 30PT cells after 72 hrs by celltiter-glo luminescent assay. In kind it is functional. The method in brief: (§1)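 Patient-derived CSC spheroids were dissociated, plated at 2000–3000 viable cells, and held 24 h at 37 °C in 5% CO2. They were then treated 72 h with eight 1:3 serial dilutions (0.023–50 μM), with 0.1% DMSO as control, in triplicate. Viability was read by CellTiter-Glo luminescence relative to DMSO, and CC50 was obtained by 4-parameter logistic fit (mean of three experiments).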
(In ATP-based viability assays light output follows the ATP content of the culture.)

The nature of assay [2]: Cytotoxicity against human 30P cells after 72 hrs by celltiter-glo luminescent assay. In kind it is functional. The method in brief:
as §1

The test system of assay [3] is U-937. In words: Induction of apoptosis in human U937 cells at 50 uM after 45 hrs by flow cytometry. The format is functional, cell-based. In outline: (§2)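 Apoptosis was taken as the pre-G1 peak after propidium iodide staining in hypotonic citrate/Triton buffer (30 min, dark) and flow cytometry. Triplicate experiments.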
On the technique in general: Flow cytometry measures light scatter and fluorescence of single cells or particles in a stream.

Assay [4] deals with T1, NAD-dependent protein deacetylase sirtuin-2 (Homo sapiens, UniProt Q8IXJ6).
T1 sequence (Q8IXJ6 whole entry): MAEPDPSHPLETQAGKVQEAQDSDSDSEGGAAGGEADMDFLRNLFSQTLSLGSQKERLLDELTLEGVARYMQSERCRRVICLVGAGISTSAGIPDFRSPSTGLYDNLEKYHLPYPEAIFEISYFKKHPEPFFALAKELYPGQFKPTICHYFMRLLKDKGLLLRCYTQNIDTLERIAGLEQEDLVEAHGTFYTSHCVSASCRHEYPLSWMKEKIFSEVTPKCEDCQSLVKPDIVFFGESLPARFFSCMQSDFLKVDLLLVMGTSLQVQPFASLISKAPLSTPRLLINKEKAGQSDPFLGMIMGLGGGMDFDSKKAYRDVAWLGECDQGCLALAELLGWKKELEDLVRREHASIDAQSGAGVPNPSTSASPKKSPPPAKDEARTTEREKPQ
Description: Inhibition of human SIRT2 expressed in Escherichia coli using Gln-Pro-Lys-Lys(Ac) as substrate after 1 hr by Fluor de Lys fluorescence based assay. In outline:
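Recombinant full-length human sirtuin expressed in E. coli was incubated 1 h at 37 °C with p53-derived AMC-conjugated acetyl-peptide (SIRT1: Arg-His-Lys-Lys(Ac); SIRT2: Gln-Pro-Lys-Lys(Ac); […]) and NAD+ ([…]). The reaction was stopped and developed with developer containing 2 mM nicotinamide, and fluorescence read at ex 360/em 460 nm. Compound fluorescence was subtracted using an enzyme-free counter assay. Triplicate.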

The next assay has as its system MOLT-4. In words: Antiproliferative activity against human MOLT4 cells at 25 uM after 24 to 72 hrs by MTT assay. In kind it is functional, cell-based. In outline:
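Cells exposed to compound for 24, 48 and 72 h; growth inhibition read by MTT and expressed as percentage antiproliferative activity.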

Assay [5] in a line: Cytotoxicity against human CRC 1.1 cells after 72 hrs by celltiter-glo luminescent assay. In kind it is functional. In outline: as §1
For assay [6], the system named is U-937. In words: Induction of apoptosis in human U937 cells at 5 uM after 45 hrs by flow cytometry. The format is functional, cell-based. The method in brief:
as §2

Assay [7] can be described thus: Cytotoxicity against human CRO cells after 72 hrs by celltiter-glo luminescent assay. In kind it is functional. In outline:
as §1

pIC50: −log10 of the molar value. Activity calls are given as the source filed them. The calls are words filed in the database; no cut-off is given here.

Usually CC50 stands for the concentration that lowers cell viability or growth by half. Read a high CC50 as lower toxicity to the cells. Broadly, the pIC50 is −log10 of the IC50, conventionally taken in molar units. Low readings indicate a high IC50, high ones a low IC50. Take `CC(CS(=O)(=O)c1ccccc1/N=C/c1c(O)ccc2ccccc12)c1ccccc1` (stereo not drawn): the 50% cytotoxic concentration (CC50) turned out to be 15.3 µM in assay [1], 17.4 µM in assay [2], 19.5 µM in assay [5] and 15.7 µM in assay [7]. In addition, the outcome in the assay with U-937 [3] and in the assay with MOLT-4 was Active. Besides, the pIC50 in assay [4] was 4.62. Moreover, the outcome in the assay on U-937 [6] was inactive.

The values above are taken from ChEMBL document CHEMBL2177084, “Discovery of salermide-related sirtuin inhibitors: binding mode studies and antiproliferative effects in cancer cells including cancer stem cells” (J Med Chem, 2012).
